Activity calls are given as the source filed them. The rule behind the calls is not given here.
Key:
[1] = biological target: T1, Prolyl endopeptidase (Homo sapiens) (UniProt P48147); assay: Inhibition of prolyl oligopeptidase in intact human fibroblasts assessed as blockade of Z-Gly-Pro-AMC substrate hydrolysis at 100 uM by fluorimetric assay
T1 sequence (whole entry): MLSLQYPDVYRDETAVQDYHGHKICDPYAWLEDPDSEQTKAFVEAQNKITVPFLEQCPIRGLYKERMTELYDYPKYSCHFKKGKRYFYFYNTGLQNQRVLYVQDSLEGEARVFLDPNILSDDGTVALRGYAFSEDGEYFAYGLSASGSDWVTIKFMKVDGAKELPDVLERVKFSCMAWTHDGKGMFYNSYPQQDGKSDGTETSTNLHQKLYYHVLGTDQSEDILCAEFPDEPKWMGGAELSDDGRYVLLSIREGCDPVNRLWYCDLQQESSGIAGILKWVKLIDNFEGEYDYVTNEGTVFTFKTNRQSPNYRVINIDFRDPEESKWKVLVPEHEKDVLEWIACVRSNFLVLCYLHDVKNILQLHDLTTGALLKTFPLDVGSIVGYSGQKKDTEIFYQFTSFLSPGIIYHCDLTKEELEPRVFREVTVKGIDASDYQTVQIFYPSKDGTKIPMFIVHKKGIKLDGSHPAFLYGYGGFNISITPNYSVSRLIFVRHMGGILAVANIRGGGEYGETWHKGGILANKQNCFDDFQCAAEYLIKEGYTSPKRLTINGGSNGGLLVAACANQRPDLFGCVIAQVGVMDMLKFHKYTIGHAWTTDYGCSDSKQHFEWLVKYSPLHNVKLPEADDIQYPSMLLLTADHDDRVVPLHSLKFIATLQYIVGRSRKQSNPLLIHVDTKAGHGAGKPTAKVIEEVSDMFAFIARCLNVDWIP
Method in brief: (§1)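 Intact confluent human glioblastoma (LN18, LN229, LNZ308), brain endothelial HCEC, or lung PO03 and skin PG98/5 fibroblast monolayers in PBS (pH 7.2-7.4), cells grown beforehand in DMEM with 10% FCS. Compound was diluted from methanol stock into water and preincubated 5-10 min at room temperature. Z-Gly-Pro-AMC was then added and read fluorimetrically. Duplicate wells.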

[2] = biological target: T1, Prolyl endopeptidase (Homo sapiens); assay: Inhibition of prolyl oligopeptidase in human fibroblast extracts assessed as blockade of Z-Gly-Pro-AMC substrate hydrolysis at 100 uM by fluorimetric assay
Method in brief: (§2)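 Confluent human glioblastoma (LN18, LN229, LNZ308), brain endothelial HCEC, or lung PO03 and skin PG98/5 fibroblasts extracted in PBS with 0.1% Triton X-100. Compound was diluted from methanol stock into water and preincubated 5-10 min at room temperature. Z-Gly-Pro-AMC was then added and read by fluorescence. Duplicate wells.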

[3] = biological target: Dipeptidyl peptidase 4 (Homo sapiens) (UniProt P27487); assay: Inhibition of DPP4 in human brain derived endothelial cell extracts assessed as blockade of Gly-Pro-AMC substrate hydrolysis at 100 uM by fluorimetric assay; type: cell-free
Chain of Dipeptidyl peptidase 4 (Homo sapiens) (P27487 whole entry, looked up): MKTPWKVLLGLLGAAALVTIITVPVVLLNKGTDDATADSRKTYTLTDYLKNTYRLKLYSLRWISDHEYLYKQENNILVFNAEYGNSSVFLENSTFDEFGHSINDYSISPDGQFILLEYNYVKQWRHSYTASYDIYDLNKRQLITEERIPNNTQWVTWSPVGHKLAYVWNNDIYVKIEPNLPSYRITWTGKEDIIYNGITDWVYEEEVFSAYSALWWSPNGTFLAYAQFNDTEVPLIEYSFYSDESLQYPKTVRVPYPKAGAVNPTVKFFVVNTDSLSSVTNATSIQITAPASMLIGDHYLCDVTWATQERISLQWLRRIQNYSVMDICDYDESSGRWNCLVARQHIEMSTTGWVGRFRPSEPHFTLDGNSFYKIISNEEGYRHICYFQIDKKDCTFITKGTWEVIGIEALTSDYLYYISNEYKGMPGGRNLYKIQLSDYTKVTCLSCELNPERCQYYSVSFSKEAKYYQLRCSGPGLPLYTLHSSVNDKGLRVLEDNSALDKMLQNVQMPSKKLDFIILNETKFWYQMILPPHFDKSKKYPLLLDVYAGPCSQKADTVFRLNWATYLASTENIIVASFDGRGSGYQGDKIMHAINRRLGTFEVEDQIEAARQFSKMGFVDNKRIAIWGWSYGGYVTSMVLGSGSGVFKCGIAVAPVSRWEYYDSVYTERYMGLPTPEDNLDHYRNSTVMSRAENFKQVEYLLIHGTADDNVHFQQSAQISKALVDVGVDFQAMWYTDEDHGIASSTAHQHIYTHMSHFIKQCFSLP
Method in brief: (§3)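 Confluent human cells (glioblastoma LN18, LN229, LNZ308; brain endothelial HCEC; lung PO03 or skin PG98/5 fibroblasts) grown in DMEM with 4.5 g/L glucose and 10% FCS, then lysed in PBS (pH 7.2-7.4) containing 0.1% Triton X-100. Compound was diluted from methanol stock into water and preincubated 5-10 min at room temperature. Gly-Pro-AMC was then added. Duplicate wells.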

[4] = biological target: Dipeptidyl peptidase 4 (Homo sapiens) (UniProt P27487); assay: Inhibition of DPP4 in human astrocyte derived cell extracts assessed as blockade of Gly-Pro-AMC substrate hydrolysis at 100 uM by fluorimetric assay; method in brief: as §3
[5] = biological target: Dipeptidyl peptidase 4 (Homo sapiens) (UniProt P27487); assay: Inhibition of DPP4 in human fibroblast extracts assessed as blockade of Gly-Pro-AMC substrate hydrolysis at 100 uM by fluorimetric assay; method in brief: as §3
[6] = biological target: T1, Prolyl endopeptidase (Homo sapiens); assay: Inhibition of prolyl oligopeptidase in human astrocyte derived cell extracts assessed as blockade of Z-Gly-Pro-AMC substrate hydrolysis at 100 uM by fluorimetric assay; method in brief: as §2
[7] = biological target: Dipeptidyl peptidase 4 (Homo sapiens) (UniProt P27487); assay: Inhibition of DPP4 in intact human astrocyte derived cells assessed as blockade of Gly-Pro-AMC substrate hydrolysis at 100 uM by fluorimetric assay
Method in brief: (§4)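 Confluent intact human glioblastoma (LN18, LN229, LNZ308), brain endothelial HCEC, or lung PO03 and skin PG98/5 fibroblast monolayers kept in PBS (pH 7.2-7.4) without detergent. Compound was diluted from methanol stock into water and preincubated 5-10 min at room temperature. Gly-Pro-AMC was then added and hydrolysis read by fluorescence. Duplicate wells.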

[8] = biological target: Dipeptidyl peptidase 4 (Homo sapiens) (UniProt P27487); assay: Inhibition of DPP4 in intact human brain derived endothelial cells assessed as blockade of Gly-Pro-AMC substrate hydrolysis at 100 uM by fluorimetric assay; type: cell-based; details: Endothelial cell; method in brief: as §4
[9] = biological target: T1, Prolyl endopeptidase (Homo sapiens); assay: Inhibition of prolyl oligopeptidase in intact human astrocyte derived cells assessed as blockade of Z-Gly-Pro-AMC substrate hydrolysis at 100 uM by fluorimetric assay; method in brief: as §1
[10] = biological target: T1, Prolyl endopeptidase (Homo sapiens); assay: Inhibition of prolyl oligopeptidase in human brain derived endothelial cell extracts assessed as blockade of Z-Gly-Pro-AMC substrate hydrolysis at 100 uM by fluorimetric assay; type: cell-free; method in brief: as §2
[11] = biological target: Dipeptidyl peptidase 4 (Homo sapiens) (UniProt P27487); assay: Inhibition of DPP4 in intact human fibroblasts assessed as blockade of Gly-Pro-AMC substrate hydrolysis at 100 uM by fluorimetric assay; method in brief: as §4
[12] = biological target: T1, Prolyl endopeptidase (Homo sapiens); assay: Inhibition of prolyl oligopeptidase in intact human brain derived endothelial cells assessed as blockade of Z-Gly-Pro-AMC substrate hydrolysis at 100 uM by fluorimetric assay; type: cell-based; details: Endothelial cell; method in brief: as §1

Row | SMILES | inhibition [1] | inhibition [2] | inhibition [3] | inhibition [4] | inhibition [5] | inhibition [6] | inhibition [7] | inhibition [8] | inhibition [9] | inhibition [10] | inhibition [11] | inhibition [12]
1 | NC(=O)[C@@H]1CS[C@H]2C[C@@H](NC(=O)OCc3ccccc3)C(=O)N21 | inactive | inactive | inactive | inactive | inactive | inactive | inactive | inactive | inactive | inactive | inactive | inactive
2 | N#C[C@H]1CS[C@@H]2C[C@@H](NC(=O)OCc3ccccc3)C(=O)N12 | inactive | 10% | inactive | inactive | inactive | 10% | inactive | inactive | inactive | > 50% | inactive | 10%
3 | N#CC1CCCCN1C(=O)CNC(=O)OCc1ccccc1 (racemic) | inactive | 10% | inactive | inactive | inactive | > 50% | inactive | inactive | 10% | 10% | inactive | inactive
4 | N#C[C@H]1CCCN1C(=O)CNC(=O)OCc1ccccc1 | – | – | inactive | inactive | inactive | – | inactive | inactive | – | – | inactive | –
5 | N#C[C@H]1CS[C@@H]2C[C@H](NC(=O)OCc3ccccc3)C(=O)N12 | inactive | inactive | inactive | inactive | inactive | 10% | inactive | inactive | inactive | 10% | inactive | inactive
6 | NC(=O)[C@@H]1CS[C@H]2C[C@H](NC(=O)OCc3ccccc3)C(=O)N21 | inactive | inactive | inactive | inactive | inactive | inactive | inactive | inactive | inactive | inactive | inactive | inactive
7 | N#C[C@@H]1CCCN1 | inactive | inactive | inactive | inactive | – | inactive | inactive | inactive | inactive | inactive | inactive | inactive

The remaining lines, values ahead:

Row | inhibition [1] | inhibition [2] | inhibition [3] | inhibition [4] | inhibition [5] | inhibition [6] | inhibition [7] | inhibition [8] | inhibition [9] | inhibition [10] | inhibition [11] | inhibition [12] | SMILES
8 | – | – | inactive | inactive | inactive | – | inactive | inactive | – | – | inactive | – | C[C@@H](NC(=O)OCc1ccccc1)C(=O)N1CCC[C@H]1C#N
9 | – | – | inactive | inactive | inactive | – | inactive | inactive | – | – | inactive | – | C[C@H](NC(=O)OCc1ccccc1)C(=O)N1CCC[C@H]1C#N
10 | – | – | inactive | inactive | inactive | – | inactive | inactive | – | – | inactive | – | N#C[C@@H]1CCCN1C(=O)CNC(=O)OCc1ccccc1

From ChEMBL document CHEMBL1153716, “Constrained peptidomimetics reveal detailed geometric requirements of covalent prolyl oligopeptidase inhibitors” (J Med Chem, 2009)
